From ChEMBL document CHEMBL5038580 (J Med Chem, 2022)
Activity calls are given as the source filed them. The rule behind the calls is not given here. Residues, ends and D or L forms follow the SMILES beside them.

Legend:
Huh-7 = assay: Cytotoxicity against human Huh7 cells incubated for 48 hrs by CCK-8 assay; type: functional
Method in brief: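 Huh-7 cells (100 μL at 1 × 10^5 cells/mL) were preincubated 12 h at 37 °C, 5% CO2. Serially diluted peptide was added for 48 h, with a no-peptide blank and a Triton X-100 positive control. CCK-8 was added for 2 h and absorbance read at 450 nm. Three independent experiments, mean ± SD.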

Mus musculus = assay: Antiviral activity against MERS-COV infected in BALB/c mouse at 0.023 mmol/kg, iv measured upto 12 hrs; type: functional, organism-based; conditions: time hrs <=12
Method in brief: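 Peptide in PBS (pH 7.4) was given at 0.023 mmol/kg i.v. to three male BALB/c mice aged 8 weeks. Sera were tested in a 2 h S-mediated fusion assay with Huh-7 target cells. The serum dilution giving 50% fusion inhibition was calculated. Significance by Student's t test.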

SARS-CoV-2 [1] = assay: Antiviral activity against SARS-CoV-2 transfected in 293T cells assessed as inhibition of viral S protein mediated membrane fusion to 293T/ACE2 cells at 20 uM incubated for 24 hrs by fluorescence microscopy analysis; type: functional, organism-based; conditions: Severe acute respiratory syndrome coronavirus 2, HEK-293T
Method in brief: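 Single-concentration screen at 20 μM. Effector 293T cells expressing S/EGFP (10^4) were added to ACE2-293T target cells (10^5/well) and co-incubated at 37 °C for 24 h. Fusion was scored by fluorescence microscopy from counts of fused and unfused cells.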

Human coronavirus OC43 [2] = assay: Antiviral activity against HCoV-OC43 assessed as inhibition of viral S-protein mediated cell-cell fusion in Huh7 cells preincubated for 30 mins followed by cell addition and measured after 24 hrs; type: functional, cell-based; conditions: Betacoronavirus 1, OC43, Huh-7
Method in brief: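 Effector HEK293T cells were transfected with an OC43 spike/GFP plasmid and harvested after 36 h. They were preincubated with diluted peptides at 37 °C for 30 min, then co-incubated with Huh-7 target cells in the presence of trypsin for 24 h. Inhibition was calculated from counts of fused and unfused cells. Three independent experiments, mean ± SD.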

Human coronavirus OC43 [3] = assay: Antiviral activity against HCoV-OC43 assessed as reduction in viral infection preincubated for 30 mins followed by RD cells addition and measured after 3 days by CCK-8 assay; type: functional; conditions: Betacoronavirus 1, OC43, RD
Method in brief: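 HCoV-OC43 (100 TCID50) was mixed with diluted peptides for 30 min at 37 °C, then added to RD cells. After 3 days, cytopathic effect was read by CCK-8. Three independent experiments, mean ± SD.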

in vitro [4] = conditions: human, RD cells
[5] = test system: Human immunodeficiency virus 1; assay: Antiviral activity against HIV 1 25710-2 subtype C assessed as inhibition of viral entry preincubated for 30 min followed by U87-CD4-[…] positive cells addition and culture medium replacement after 12 hrs post infection and measured after 48 hrs by luciferase assay; type: functional, organism-based; conditions: Human immunodeficiency virus 1, 25710-2 subtype C
Method in brief: (§1)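 U87 CD4+ CCR5+ cells (1 × 10^4/well) were seeded and grown for 12 h at 37 °C, 5% CO2. Diluted peptides were mixed with pseudovirus for 30 min at 37 °C and then put on the cells. Medium was replaced 12 h post-infection. Cells were lysed 48 h later and luciferase was read. Three independent experiments, mean ± SD.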

[6] = test system: Human immunodeficiency virus 1; assay: Antiviral activity against HIV 1 JRFL subtype B assessed as inhibition of viral entry preincubated for 30 min followed by U87-CD4-[…] positive cells addition and culture medium replacement after 12 hrs post infection and measured after 48 hrs by luciferase assay; type: functional, organism-based; conditions: Human immunodeficiency virus 1, JRFL subtype B; method in brief: as §1
[7] = test system: Human immunodeficiency virus 1; assay: Antiviral activity against HIV-1 IIIB assessed as inhibition of HIV-1 Env mediated cell-cell fusion in MT-2 cells preincubated for 30 mins followed by cell addition and measured after 2 hrs by calcein AM staining based fluorescence microscopy; type: functional, organism-based; conditions: Human immunodeficiency virus 1, IIIB, MT2
Method in brief: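 H9/HIV-1 IIIB cells were labelled with Calcein AM for 30 min at 37 °C, washed, and resuspended in RPMI/10% FBS. They were incubated with diluted peptides for 30 min at 37 °C. MT-2 cells (1 × 10^5) were then added and cultured for 2 h at 37 °C. Fused cells were counted by fluorescence microscopy and IC50 was calculated. Three independent experiments.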

[8] = test system: Human immunodeficiency virus 1; assay: Antiviral activity against HIV 1 BaL(R5) incubated overnight by ELISA analysis; type: functional, organism-based; conditions: Human immunodeficiency virus 1, BaL(R5)
Method in brief: (§2)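 Peptides were diluted in FBS-free RPMI 1640 and mixed with 100 TCID50 HIV-1 BaL. CEMx174 5.25 M7 cells (10^4) were added and cultured overnight at 37 °C, then medium was changed to RPMI/10% FBS. After 6 more days, supernatants were lysed with 5% Triton X-100 and p24 was measured by ELISA. IC50 calculated from three independent experiments.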

[9] = test system: Human immunodeficiency virus 1; assay: Antiviral activity against HIV 1 IIIB([…]) incubated overnight by ELISA analysis; type: functional, organism-based
Method in brief: as §2, with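 “HIV-1 IIIB. MT-2” for “HIV-1 BaL. CEMx174 5.25 M7”, “After 3” for “After 6”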

SARS-CoV-2 [10] = assay: Antiviral activity against SARS-CoV-2 transfected in 293T cells assessed as inhibition of viral S protein mediated membrane fusion to 293T/ACE2 cells incubated for 24 hrs by fluorescence microscopy analysis; type: functional, organism-based, HEK293T; conditions: Severe acute respiratory syndrome coronavirus 2, HEK-293T
Method in brief: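 Effector 293T cells were transfected with an S/EGFP plasmid for 48 h and collected in FBS-free DMEM. ACE2-293T target cells (10^5/well) were plated 6–8 h before fusion. Effector cells (10^4) were added with graded peptide dilutions and co-incubated at 37 °C for 24 h. Percent inhibition was calculated from fused and unfused cell counts under fluorescence microscopy.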

in vitro [11] = conditions: human, MT2 cells

Molecule	CC50 (Huh-7)	Activity (Mus musculus)	Activity (SARS-CoV-2 [1])	IC50 (Human coronavirus OC43 [2])	IC50 (Human coronavirus OC43 [3])	CC50 at 48 h (in vitro [4])	IC50 [5]	IC50 [6]	IC50 [7]	IC50 [8]	IC50 [9]	IC50 (SARS-CoV-2 [10])	CC50 at 48 h (in vitro [11])
CC[C@H](C)[C@H](NC(=O)[C@H](Cc1ccc(O)cc1)NC(=O)[C@H](CO)NC(=O)[C@H](CCC(=O)O)NC(=O)[C@H](CCC(=O)O)NC(=O)[C@H](CC(C)C)NC(=O)[C@H](CCCCN)NC(=O)[C@H](CCCCN)NC(=O)[C@@H](NC(=O)[C@@H](NC(=O)[C@H](CCC(=O)O)NC(=O)[C@H](CCC(=O)O)NC(=O)[C@H](CC(C)C)NC(=O)[C@H](CCCCN)NC(=O)[C@H](CCCCN)NC(=O)[C@H](CCSC)NC(=O)[C@H](CCC(=O)O)NC(=O)[C@H](Cc1ccc(O)cc1)NC(=O)[C@H](CCC(=O)O)NC(=O)[C@H](CC(C)C)NC(=O)[C@H](CC(=O)O)NC(=O)[C@H](CC(C)C)NC(=O)[C@H](CC(C)C)NC(=O)[C@@H](NC(=O)[C@@H](NC(=O)[C@H](CC(N)=O)NC(=O)[C@@H](NC(=O)[C@H](CCC(N)=O)NC(=O)[C@@H](NC(=O)[C@H](CC(C)C)NC(=O)[C@H](CO)NC(C)=O)[C@@H](C)O)[C@@H](C)CC)[C@@H](C)O)[C@@H](C)O)C(C)C)C(C)C)C(=O)N[C@@H](CC(=O)O)C(=O)N[C@@H](CC(C)C)C(=O)N[C@@H](CCCCN)C(=O)N[C@@H](CCC(=O)O)C(=O)N[C@@H](CC(C)C)C(N)=O	> 50000 nM	Active	–	–	–	–	–	–	–	–	–	–	–
CC[C@H](C)[C@H](NC(=O)[C@H](C)NC(=O)[C@H](CCC(=O)O)NC(=O)[C@H](CCC(=O)O)NC(=O)[C@H](CC(C)C)NC(=O)[C@H](CCCCN)NC(=O)[C@H](CCCCN)NC(=O)[C@H](CCSC)NC(=O)[C@H](CCC(=O)O)NC(=O)[C@H](Cc1ccc(O)cc1)NC(=O)[C@H](CCC(=O)O)NC(=O)[C@H](CC(C)C)NC(=O)[C@H](CC(=O)O)NC(=O)[C@H](CC(C)C)NC(=O)[C@H](Cc1ccccc1)NC(=O)[C@@H](NC(=O)[C@@H](NC(=O)[C@H](CC(N)=O)NC(=O)[C@@H](NC(=O)[C@H](CCC(N)=O)NC(=O)[C@H](CC(=O)O)NC(=O)[C@H](CC(C)C)NC(=O)[C@H](CO)NC(C)=O)[C@@H](C)CC)C(C)C)[C@@H](C)O)C(=O)N[C@@H](CCCCN)C(=O)N[C@@H](CCCCN)C(=O)N[C@@H](CC(C)C)C(=O)N[C@@H](CCC(=O)O)C(=O)N[C@@H](CCC(=O)O)C(=O)N[C@@H](CO)C(=O)N[C@@H](Cc1ccc(O)cc1)C(=O)N[C@H](C(=O)N[C@@H](CC(=O)O)C(=O)N[C@@H](CC(C)C)C(=O)N[C@@H](CCCCN)C(=O)N[C@@H](CCC(=O)O)C(=O)N[C@@H](CC(C)C)C(N)=O)[C@@H](C)CC	–	–	Active	280 nM	970 nM	> 40000 nM	–	–	–	–	–	–	–
CC[C@H](C)[C@H](NC(C)=O)C(=O)N[C@@H](CCC(=O)O)C(=O)N[C@@H](CCC(=O)O)C(=O)N[C@H](C(=O)N[C@H](C(=O)N[C@@H](CCCCN)C(=O)N[C@@H](CCCCN)C(=O)N[C@H](C(=O)N[C@@H](Cc1c[nH]cn1)C(=O)N[C@@H](Cc1c[nH]cn1)C(=O)N[C@H](C(=O)N[C@@H](CCC(=O)O)C(=O)N[C@@H](CCCNC(=N)N)C(=O)N[C@@H](C)C(=O)N[C@H](C(=O)N[C@@H](CCC(=O)O)C(=O)N[C@@H](C)C(=O)N[C@@H](CCC(N)=O)C(=O)N[C@@H](CCC(N)=O)C(=O)N[C@@H](CCCCN)C(=O)N[C@@H](CC(C)C)C(=O)N[C@@H](CC(C)C)C(=O)N[C@@H](CCC(N)=O)C(=O)N[C@@H](CC(C)C)C(=O)N[C@H](C(=O)N[C@H](C(=O)N[C@@H](Cc1c[nH]c2ccccc12)C(=O)NCC(=O)N[C@H](C(=O)N[C@@H](CCCCN)C(=O)N[C@@H](CCC(N)=O)C(=O)N[C@@H](CC(C)C)C(=O)N[C@@H](CCC(N)=O)C(=O)N[C@@H](C)C(=O)N[C@@H](CCCNC(=N)N)C(=O)N[C@H](C(=O)N[C@@H](CC(C)C)C(N)=O)[C@@H](C)CC)[C@@H](C)CC)C(C)C)[C@@H](C)O)[C@@H](C)CC)[C@@H](C)CC)[C@@H](C)CC)C(C)C)[C@@H](C)CC (Ac-IEEIVKKIHHIERAIEAQQKLLQLTVWGIKQLQARIL-NH2)	–	–	–	> 20000 nM	> 20000 nM	–	298 nM	353 nM	472 nM	176 nM	18.5 nM	> 20000 nM	–
enfuvirtide	–	–	–	–	–	–	11.5 nM	7.86 nM	24 nM	1.58 nM	17.8 nM	–	> 10000 nM
